The target of one data set is Tubulin (Homo sapiens) (UniProt P68371+Q9H4B7+P0DPH7+P68366+Q13509+Q71U36+P04350+Q3ZCM7+P07437+P68363+Q9BQE3+Q6PEY2+Q13885+Q9BVA1+Q9BUF5). The data set can be described thus: Induction of microtubule stabilization (unknown origin) at 0.2 to 5 uM. The class given is protein-complex assay. As to conditions: dose 0.2-5 µM.
Data set [1] can be described thus: Toxicity in Swiss albino mouse assessed as change in body weight at 50 mg/kg, po administered for 7 days (reference value: 29.35 +/- 0.57 g). The class given is organism-based. As to conditions: in vivo, 168 h, time 7 day.
Data set [2] can be described thus: Hepatotoxicity in Swiss albino mouse assessed as SGPT level at 50 mg/kg, po administered for 7 days (reference value: 17.01 +/- 2.33 U/L). The class given is toxicity, organism-based. As to conditions: in vivo, 168 h, time 7 day. Put shortly:
(§1)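 Single acute oral dose (5, 50, 300 or 1000 mg/kg) given to Swiss albino mice, n = 6, with 7-day observation. At the end, haematological and serum biochemical parameters were measured. Compared with untreated controls; mean ± SE, ANOVA, p < 0.05.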

Data set [3] in a line: Toxicity in Swiss albino mouse assessed as WBC level at 300 mg/kg, po administered for 7 days (reference value: 5.29 +/- 0.51 10^3/mm3). As to conditions: in vivo, 168 h, time 7 day. The class given is organism-based.
A short description of data set [4]: Hepatotoxicity in Swiss albino mouse assessed as SGOT level at 1000 mg/kg, po administered for 7 days (reference value: 31.51 +/- 6.31 U/L). The class given is toxicity, organism-based. As to conditions: in vivo, 168 h, time 7 day. The gist of the method: as §1
A short description of data set [5]: Antiinflammatory activity in mouse peritoneal macrophage assessed as reduction in LPS-induced TNFalpha production at 10 ug/ml. The data set is classed as functional. As to conditions: dose 10 µg/ml.
The nature of data set [6]: Toxicity in Swiss albino mouse assessed as haemoglobin level at 50 mg/kg, po administered for 7 days (reference value: 15.66 +/- 0.80 g/dl). The class given is organism-based. As to conditions: in vivo, 168 h, time 7 day.
Data set [7] is described as follows: Toxicity in Swiss albino mouse assessed as morbidity at 5 to 1000 mg/kg, po administered for 7 days. The class given is organism-based. As to conditions: in vivo, 168 h, dose 5-1000 mg/kg, time 7 day.

Calls of active or inactive are those of the source. No cut-off for these calls is given here.

Consider `COc1cc(C2/C(=C/c3ccc(/C=C/C(=O)NO)cc3)C(=O)c3cc(OC)c(OC)c(OC)c32)cc(OC)c1OC` (stereo not drawn), for which, on Tubulin (Homo sapiens), the outcome was Active. Besides, the Activity in data set [1] is 28.18 g; in data set [2] it was 19.56 U/L; in data set [3] it was 5.75 10^3/mm3; in data set [4] it was 33.4 U/L; in data set [5] it was 872.08 pg/mL; in data set [6], 15.54 g/dL. In addition, the Activity result in data set [7] is reported as “Non-Toxic”.
